Test results from ChEMBL document CHEMBL2016498, “Synthesis and antiviral activity of a series of 1'-substituted 4-aza-7,9-dideazaadenosine C-nucleosides” (Bioorg Med Chem Lett, 2012).

How the values were obtained:
Huh-7 = experiment: (§1) Cytotoxicity against human HuH7 cells by MTS assay; assay type: cell-based; details: huh-7
Hepatitis C virus [1] = experiment: Antiviral activity against Hepatitis C virus genotype 1b infected in human HuH7 cells assessed as inhibition of virus induced cytopathic effect after 24 hrs by MTS assay; assay type: functional, organism-based, Hepacivirus hominis; details: Huh-7, 24 h
[2] = Selectivity ratio of CC50 for human HuH7 cells to EC50 for Hepatitis C virus genotype 1b; assay type: ADME, cell-based, Huh-7; details: read-out: Ratio CC50/EC50
Summary of the method: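 Anti-HCV EC50 was measured in a subgenomic HCV replicon cell assay, and CC50 was measured in the host cells of the same assay. The selectivity index was calculated as CC50/EC50.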

[3] = as §1; assay type: cell-based, Huh-7; details: HuH7 cells
[4] = Antiviral activity against Coxsackievirus A7 infected in human MRC5 cells assessed as inhibition of virus induced cytopathic effect after 24 hrs by MTS assay; assay type: functional, cell-based; details: Enterovirus A, MRC5, 24 h
Summary of the method: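 Cytoprotection (CPE) assay in MRC-5 cells infected with Coxsackie A strain A7 or A21. MTS dye reduction read out both protection from virus-induced CPE and compound cytotoxicity, giving EC50 and CC50.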

Yellow fever virus = experiment: Antiviral activity against Yellow fever virus 17D infected in human HeLa cells assessed as inhibition of virus induced cytopathic effect after 24 hrs by MTS assay; assay type: functional, cell-based
dengue virus type 2 = experiment: Antiviral activity against Dengue virus type 2 New Guinea C infected in african green monkey Vero E6 cells assessed as inhibition of virus induced cytopathic effect after 24 hrs by MTS assay; assay type: functional, organism-based
Vero [5] = experiment: Cytotoxicity against african green monkey Vero E6 cells by MTS assay; assay type: cell-based; details: chlorocebus sabaeus
Summary of the method: (§2)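 CC50 measured in the uninfected host cells used in each CPE assay. Compound cytotoxicity is read out by MTS dye reduction.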

SARS-CoV = experiment: Antiviral activity against SARS coronavirus Toronto-2 infected in african green monkey Vero cells assessed as inhibition of virus induced cytopathic effect after 24 hrs by MTS assay; assay type: functional, organism-based; details: Severe acute respiratory syndrome-related coronavirus, Toronto-2, Vero
Influenza A virus = experiment: Antiviral activity against Influenza A virus H3N2 infected in MDCK cells assessed as inhibition of virus induced cytopathic effect after 24 hrs by MTS assay; assay type: functional, organism-based
Vero [6] = experiment: Cytotoxicity against african green monkey Vero cells by MTS assay; assay type: cell-based; details: chlorocebus sabaeus; summary of the method: as §2
MRC5 = experiment: Cytotoxicity against human MRC5 cells by MTS assay; assay type: cell-based; summary of the method: as §2
HeLa = experiment: Cytotoxicity against human HeLa cells by MTS assay; assay type: cell-based; summary of the method: as §2
Coxsackievirus A21 = experiment: Antiviral activity against Coxsackievirus A21 infected in human MRC5 cells assessed as inhibition of virus induced cytopathic effect after 24 hrs by MTS assay; assay type: functional, organism-based; details: Enterovirus C, MRC5, 24 h
Summary of the method: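 EC50 taken from a cytoprotection (CPE) assay. Protection of virus-infected host cells is read out by MTS dye reduction. The Coxsackie A assay uses MRC-5 cells with strain A7 or A21.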

West Nile virus = experiment: Antiviral activity against West nile virus NY99 infected in african green monkey Vero cells assessed as inhibition of virus induced cytopathic effect after 24 hrs by MTS assay; assay type: functional, organism-based; details: NY-99, Vero
MDCK = experiment: Cytotoxicity against dog MDCK cells by MTS assay; assay type: cell-based, Canis lupus familiaris; summary of the method: as §2
Human respirovirus 3 = experiment: Antiviral activity against Parainfluenza 3 C 243 infected in african green monkey Vero cells assessed as inhibition of virus induced cytopathic effect after 24 hrs by MTS assay; assay type: functional, organism-based; details: Human respirovirus 3, C 243, Vero
Hepatitis C virus [7] = experiment: Inhibition of Hepatitis C virus genotype 1b NS5B RNA-dependent RNA polymerase using [33P]ATP after 90 mins by phosphoimaging; parameters: species or system Hepatitis C virus subtype 1b; details: 1.5 h
Summary of the method: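 Uses recombinant GT1b NS5B in 50 mM Tris–HCl pH 7.5 with 10 mM KCl, 1 mM DTT, 5 mM MgCl2, 0.2 unit/μL RNAsin and 0.01% BSA (final concentrations). 75 nM enzyme is pre-incubated with 4 ng/μL (50 nM) heteropolymer sshRNA template for 5 min at rt. Inhibitor is then added and incubated 5 min at RT.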

## CC(C)(C)C(=O)SCCOP(=O)(OCCSC(=O)C(C)(C)C)OC[C@H]1O[C@@](C#N)(c2ccc3c(N)ncnn23)[C@H](O)[C@@H]1O
Huh-7
  CC50: 3.2 µM
Hepatitis C virus [1]
  EC50: 0.085 µM
[2]
  selectivity ratio: 40

## N#C[C@@]1(c2ccc3c(N)ncnn23)O[C@H](CO)[C@@H](O)[C@H]1O [GS-441524]
[3]
  CC50: > 89 µM
[4]
  EC50: > 30 µM
Yellow fever virus
  EC50: 11 µM
Dengue virus type 2
  EC50: 9.46 µM
Vero [5]
  CC50: > 30 µM
SARS-CoV
  EC50: 2.24 µM
Influenza A virus
  EC50: 27.9 µM
Vero [6]
  CC50: > 30 µM
MRC5
  CC50: > 30 µM
HeLa
  CC50: > 30 µM
Coxsackievirus A21
  EC50: > 30 µM
West Nile virus
  EC50: > 30 µM
MDCK
  CC50: > 30 µM
Human respirovirus 3
  EC50: 1.71 µM

## CC(C)(C)C(=O)SCCOP(=O)(OCCSC(=O)C(C)(C)C)OC[C@H]1O[C@@](C)(c2ccc3c(N)ncnn23)[C@H](O)[C@@H]1O
Huh-7
  CC50: 0.73 µM
Hepatitis C virus [1]
  EC50: 0.078 µM
[2]
  selectivity ratio: < 10

## C#C[C@@]1(c2ccc3c(N)ncnn23)O[C@H](COP(=O)(OCCSC(=O)C(C)(C)C)OCCSC(=O)C(C)(C)C)[C@@H](O)[C@H]1O
Huh-7
  CC50: 26 µM
Hepatitis C virus [1]
  EC50: 6.01 µM
[2]
  selectivity ratio: < 10

## C[C@@]1(c2ccc3c(N)ncnn23)O[C@H](COP(=O)(O)OP(=O)(O)OP(=O)(O)O)[C@@H](O)[C@H]1O
Hepatitis C virus [7]
  IC50: 20 µM

## N#C[C@@]1(c2ccc3c(N)ncnn23)O[C@H](COP(=O)(O)OP(=O)(O)OP(=O)(O)O)[C@@H](O)[C@H]1O [RDV-TP]
Hepatitis C virus [7]
  IC50: 5.6 µM

## C[C@@]1(c2ccc3c(N)ncnn23)O[C@H](CO)[C@@H](O)[C@H]1O
[3]
  CC50: > 45 µM
[4]
  EC50: > 30 µM
Dengue virus type 2
  EC50: > 30 µM
Vero [5]
  CC50: > 30 µM
SARS-CoV
  EC50: > 30 µM
Influenza A virus
  EC50: > 30 µM
Vero [6]
  CC50: > 30 µM
MRC5
  CC50: > 30 µM
Coxsackievirus A21
  EC50: > 30 µM
West Nile virus
  EC50: > 30 µM
MDCK
  CC50: > 30 µM
Human respirovirus 3
  EC50: 5.23 µM

## C=C[C@@]1(c2ccc3c(N)ncnn23)O[C@H](CO)[C@@H](O)[C@H]1O
[3]
  CC50: > 89 µM
[4]
  EC50: > 30 µM
Dengue virus type 2
  EC50: > 30 µM
Vero [5]
  CC50: > 30 µM
SARS-CoV
  EC50: 14 µM
Influenza A virus
  EC50: > 30 µM
Hepatitis C virus [1]
  EC50: > 89 µM
Vero [6]
  CC50: > 30 µM
MRC5
  CC50: > 30 µM
Coxsackievirus A21
  EC50: > 30 µM
West Nile virus
  EC50: > 30 µM
MDCK
  CC50: > 30 µM
Human respirovirus 3
  EC50: > 30 µM

## C=C[C@@]1(c2ccc3c(N)ncnn23)O[C@H](COP(=O)(OCCSC(=O)C(C)(C)C)OCCSC(=O)C(C)(C)C)[C@@H](O)[C@H]1O
Huh-7
  CC50: 12 µM
Hepatitis C virus [1]
  EC50: 3.43 µM
[2]
  selectivity ratio: < 10

## C#C[C@@]1(c2ccc3c(N)ncnn23)O[C@H](CO)[C@@H](O)[C@H]1O
[3]
  CC50: > 89 µM
[4]
  EC50: > 30 µM
Dengue virus type 2
  EC50: > 30 µM
Vero [5]
  CC50: > 30 µM
SARS-CoV
  EC50: > 30 µM
Influenza A virus
  EC50: > 30 µM
Hepatitis C virus [1]
  EC50: > 89 µM
Vero [6]
  CC50: > 30 µM
MRC5
  CC50: > 30 µM
Coxsackievirus A21
  EC50: > 30 µM
West Nile virus
  EC50: > 30 µM
MDCK
  CC50: > 30 µM
Human respirovirus 3
  EC50: > 30 µM

## C#C[C@@]1(c2ccc3c(N)ncnn23)O[C@H](COP(=O)(O)OP(=O)(O)OP(=O)(O)O)[C@@H](O)[C@H]1O
Hepatitis C virus [7]
  IC50: 232 µM

## C=C[C@@]1(c2ccc3c(N)ncnn23)O[C@H](COP(=O)(O)OP(=O)(O)OP(=O)(O)O)[C@@H](O)[C@H]1O
Hepatitis C virus [7]
  IC50: 178 µM
